Assay type in all cases: functional
For assay [1], the system named is Cavia porcellus. As to the kind of experiment: Skin test reactivity (intensity of erythema and edema) was measured in guinea pig sensitized to poison ivy urushiol by Draize method. Put shortly: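 Urushiol-sensitized guinea pigs (1 mg in 0.15 mL acetone, dorsal neck) received eliciting doses in acetone on abdominal skin. Erythema and edema were scored 0–4 by Draize at 24, 48 and 72 h and averaged per group. Irritancy was tested with similar doses on nonsensitized animals.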

For assay [2], the species on record is Cavia porcellus. As to the kind of experiment: The dose which shows the cross-reactivity with guinea pig sensitized to poison ivy urushiol. Put shortly:
(§1)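 Guinea pigs sensitized topically with 1 mg purified poison ivy urushiol in 0.15 mL acetone on dorsal neck skin (about 10 cm2). Sensitivity was checked with 2 μg PDC in acetone on shaven abdominal skin. Test compounds (10 and 30 μg in acetone) went on abdominal sites. Animals counted positive for erythema/edema at 24, 48 and 72 h, alongside urushiol controls.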

The species named for assay [3] is Cavia porcellus. As to the kind of experiment: Allergenic cross-reactivity was expressed as number of guinea pig with a positive skin reaction versus number tested upon sensitizing them to poison ivy urushiol; 0/15. Put shortly:
as §1

For assay [4], the species on record is Cavia porcellus. In words: Allergenic cross-reactivity was expressed as number of guinea pig with a positive skin reaction versus number tested upon sensitizing them to poison ivy urushiol; 0/7. Put shortly: as §1
For assay [5], the species on record is Cavia porcellus. As to the kind of experiment: Allergenic cross-reactivity was expressed as number of guinea pig with a positive skin reaction versus number tested upon sensitizing them to poison ivy urushiol; 2/9. Put shortly: as §1
Assay [6] is filed under the species Cavia porcellus. As to the kind of experiment: Allergenic cross-reactivity was expressed as number of guinea pig with a positive skin reaction versus number tested upon sensitizing them to poison ivy urushiol; 7/7. Put shortly:
as §1

The species entered for assay [7] is Cavia porcellus. In words: Allergenic cross-reactivity was expressed as number of guinea pig with a positive skin reaction versus number tested upon sensitizing them to poison ivy urushiol; 0/8. Put shortly:
as §1

For assay [8], the species on record is Cavia porcellus. In words: Allergenic cross-reactivity was expressed as number of guinea pig with a positive skin reaction versus number tested upon sensitizing them to poison ivy urushiol; 5/9. Put shortly:
as §1

As to `CCCCCCCCCCCCCCCc1ccc(O)cc1O`, the Activity in the assay with Cavia porcellus [1] and in the assay listed under Cavia porcellus [3] was 0 in each case. Besides, the Dose in the assay listed under Cavia porcellus [2] is 30 µg.

In the case of `CCCCCCCCCCCCCCCc1cccc(O)c1NS(C)(=O)=O`, the Activity with Cavia porcellus [1] and in the assay listed under Cavia porcellus [4] was 0 throughout. For the same compound, the Dose in the assay listed under Cavia porcellus [2] came to 10 µg.

In the case of `CCCCCCCCCCCCCCCCCc1cccc(O)c1NS(C)(=O)=O`, the Activity with Cavia porcellus [1] and in the assay filed under Cavia porcellus [4] was 0 throughout. Further, the Dose in the assay listed under Cavia porcellus [2] stood at 10 µg.

Take `CCCCCCCCCCCCCCCc1ccc(O)c(O)c1`: the Activity in the assay on Cavia porcellus [1] stood at 0.1; in the assay listed under Cavia porcellus [5], 2. Also, the Dose in the assay filed under Cavia porcellus [2] came to 1 µg.

Turning to `CCCCCCCCCCCCCCCCCc1cccc(O)c1N`, the Activity in the assay on Cavia porcellus [1] was 2.9; in the assay filed under Cavia porcellus [6], 7. Further, the Dose in the assay filed under Cavia porcellus [2] worked out at 10 µg.

Consider `CCCCCCCCCCCCCCc1c(O)cccc1O`, for which the Activity in the assay with Cavia porcellus [1] and in the assay filed under Cavia porcellus [7] was 0 each time. The Dose in the assay filed under Cavia porcellus [2] worked out at 10 µg.

Take `CCCCCCCCCCCCCCCc1cc(O)ccc1O`: the Activity with Cavia porcellus [1] and in the assay filed under Cavia porcellus [3] was 0 in each case. The Dose in the assay filed under Cavia porcellus [2] is 1 µg.

For `CCCCCCCCCCCCCCCc1cccc(NS(C)(=O)=O)c1O`, the Activity with Cavia porcellus [1] and in the assay listed under Cavia porcellus [4] was 0 each time. Moreover, the Dose in the assay listed under Cavia porcellus [2] came out at 10 µg.

Take `CCCCCCCCCCCCCCCc1cc(O)cc(O)c1` [CARDOL]: the Activity was 0.6 with Cavia porcellus [1] and 5 in the assay listed under Cavia porcellus [8]. Besides, the Dose in the assay listed under Cavia porcellus [2] came out at 30 µg.

`CCCCCCCCCCCCCCCc1cccc(N)c1O`: the results for the Activity in the assay with Cavia porcellus [1] and in the assay filed under Cavia porcellus [6] were 2.4 and 7, respectively. Besides, the Dose in the assay filed under Cavia porcellus [2] was found to be 10 µg.

`CCCCCCCCCCCCCc1cccc(O)c1NS(C)(=O)=O`: the Activity in the assay on Cavia porcellus [1] and in the assay listed under Cavia porcellus [4] was 0 throughout. For the same compound, the Dose in the assay listed under Cavia porcellus [2] amounted to 10 µg.

Consider `CCCCCCCCCCCCCCCc1cccc(O)c1N`, for which the Activity came to 2.9 in the assay on Cavia porcellus [1] and 7 in the assay filed under Cavia porcellus [6]. The Dose in the assay filed under Cavia porcellus [2] turned out to be 10 µg.

For the compound `CCCCCCCCCCCCCc1cccc(O)c1N`, the Activity in the assay on Cavia porcellus [1] is given as 2.9; in the assay filed under Cavia porcellus [6], 7. Further, in the assay filed under Cavia porcellus [2], the Dose was determined as 10 µg.

(Values after ChEMBL document CHEMBL1123164, “Analogues of poison ivy urushiol. Synthesis and biological activity of disubstituted n-alkylbenzenes” (1986).)
